Results taken from PMC12018814 (Plant Biotechnology Journal, 2025).

System: Ach15909
Test: HPLC of salidroside formed
Format: biochemical, Astilbe chinensis
Details: 2 mM UDP-glucose, 0.05-2.0 mM tyrosol, 50 mM PB pH 8.0, 37 °C, 30 min
Method in brief: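 Recombinant A. chinensis UGT was expressed in E. coli Rosetta 2 (DE3), Ni-NTA purified with an imidazole gradient, exchanged into PBS pH 7.4, and quantified by BCA. Reactions were started by adding protein and quenched for C18 HPLC (0.1% formic acid water/acetonitrile gradient, 275 nm). Salidroside was quantified against an external standard curve, in triplicate, with kinetic parameters from non-linear fitting.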

Km: 740 ± 200 µM
Structure (SMILES): OCCc1ccc(O)cc1 [compound 1, tyrosol]
